Experimental data: ChEMBL document CHEMBL3856208, “Lupane and 18α-oleanane derivatives substituted in the position 2, their cytotoxicity and influence on cancer cells” (Eur J Med Chem, 2016)

Key:
[1] = Cytotoxicity against human CEM/DNR cells after 72 hrs by MTS assay; format: functional, cell-based
In short: (§1)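 Cells seeded at 25000–35000 cells/mL, compounds from DMSO dosed at time zero as four-fold dilutions. Exposure 72 h at 37 °C, 5% CO2, with MTS added for 1–4 h and OD read at 490 nm. Survival expressed as % of mean control OD, with IC50 from dose-response curves. Run as technical duplicates in at least three biological replicates.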

[2] = Cytotoxicity against human MRC5 cells after 72 hrs by MTS assay; format: toxicity, cell-based; in short: as §1
[3] = Cytotoxicity against human U2OS cells after 72 hrs by MTS assay; format: functional, cell-based; in short: as §1
[4] = Cytotoxicity against human BJ cells after 72 hrs by MTS assay; format: toxicity, cell-based; in short: as §1
[5] = Cytotoxicity against human HCT116 cells after 72 hrs by MTS assay; format: functional, cell-based; settings: HCT-116, 72 h; in short: as §1
[6] = Cytotoxicity against human CCRF-CEM cells after 72 hrs by MTS assay; format: functional, cell-based; in short: as §1
[7] = Cytotoxicity against human A549 cells after 72 hrs by MTS assay; format: functional, cell-based; settings: A549, 72 h; in short: as §1
[8] = Cytotoxicity against human K562-TAX cells after 72 hrs by MTS assay; format: functional, cell-based; in short: as §1
[9] = Cytotoxicity against p53 deficient human HCT116 cells after 72 hrs by MTS assay; format: functional, cell-based; settings: HCT-116, 72 h; in short: as §1
[10] = Cytotoxicity against human K562 cells after 72 hrs by MTS assay; format: functional, cell-based; settings: K562, 72 h; in short: as §1
[11] = Therapeutic index, ratio of IC50 for human MRC5 cells to IC50 for human CCRF-CEM cells; format: cell-based; settings: MRC5 cells versus CCRF-CEM cells, read-out: Ratio IC50
[12] = Therapeutic index, ratio of IC50 for human BJ cells to IC50 for human CCRF-CEM cells; format: cell-based; settings: BJ cells versus CCRF-CEM cells, read-out: Ratio IC50

Row | Structure (SMILES) | IC50 [1] [µM] | IC50 at 72 h [2] [µM] | IC50 [3] [µM] | IC50 at 72 h [4] [µM] | IC50 [5] [µM] | IC50 [6] [µM] | IC50 [7] [µM] | IC50 [8] [µM] | IC50 [9] [µM] | IC50 [10] [µM] | selectivity ratio [11] | selectivity ratio [12]
1 | COC(=O)[C@]12CC[C@@H](C(C)C)[C@@H]1[C@H]1CC[C@@H]3[C@@]4(C)CC(S)C(=O)C(C)(C)[C@@H]4CC[C@@]3(C)[C@]1(C)CC2 (stereo partly drawn) | > 50 | > 50 | > 50 | > 50 | > 50 | 40 to 45.3 | > 50 | > 50 | > 50 | > 50 | > 1.1 | > 1.1
2 | CC(C)[C@@H]1CC[C@]2(C(=O)O)CC[C@]3(C)[C@H](CC[C@@H]4[C@@]5(C)CC(N=[N+]=[N-])C(=O)C(C)(C)[C@@H]5CC[C@]43C)[C@@H]12 (stereo partly drawn) | 16 | > 50 | 48.9 | > 50 | > 50 | 17 to 17.5 | 25.7 | 10.6 | > 50 | 14.2 | > 2.9 | > 2.9
3 | CC(=O)NC1C[C@]2(C)[C@H]3CC[C@@H]4[C@H]5[C@H]6OC[C@@]5(CCC6(C)C)CC[C@@]4(C)[C@]3(C)CC[C@H]2C(C)(C)C1=O (stereo partly drawn) | > 50 | 21.6 | > 50 | > 50 | 42.9 | 32 to 32.2 | > 50 | > 50 | 38.7 | 32.4 | > 1.1 | > 1.1
4 | CC(C)[C@@H]1CC[C@]2(C(=O)O)CC[C@]3(C)[C@H](CC[C@@H]4[C@@]5(C)C=C(N)C(=O)C(C)(C)[C@@H]5CC[C@]43C)[C@@H]12 | 33.9 | > 50 | > 50 | > 50 | > 50 | 26.6 to 27 | > 50 | 20.1 | > 50 | > 50 | > 1.9 | > 1.9
5 | CC1(C)CC[C@]23CC[C@]4(C)[C@H](CC[C@@H]5[C@@]6(C)C=C(O)C(=O)C(C)(C)[C@@H]6CC[C@]54C)[C@H]2[C@H]1OC3 | > 50 | 25.4 | 45.8 | > 50 | 41.6 | 13 to 13.1 | > 50 | 45.3 | 33.4 | 16.9 | > 2.9 | > 2.9
6 | CC(C)[C@@H]1CC[C@]2(C(=O)O)CC[C@]3(C)[C@H](CC[C@@H]4[C@@]5(C)CC([N+](=O)[O-])=C(O)C(C)(C)[C@@H]5CC[C@]43C)[C@@H]12 | 36.1 | > 50 | > 50 | > 50 | > 50 | 31.8 to 32 | 31.3 | 20.6 | > 50 | 10.1 | > 1.6 | > 1.6
7 | CC1(C)CC[C@]23CC[C@]4(C)[C@H](CC[C@@H]5[C@@]6(C)C[C@@H](NC(=O)CCC(=O)O)[C@H](O)C(C)(C)[C@@H]6CC[C@]54C)[C@H]2[C@H]1OC3 | – | – | – | – | – | > 50 | – | – | – | – | – | –
8 | CC(C)[C@@H]1CC[C@]2(C(=O)O)CC[C@]3(C)[C@H](CC[C@@H]4[C@@]5(C)CCC(=O)C(C)(C)[C@@H]5CC[C@]43C)[C@@H]12 [DIHYDROBETULONIC ACID] | – | – | – | – | – | 4 | – | – | – | – | – | –
9 | CC(=O)N[C@H]1C[C@]2(C)[C@H]3CC[C@@H]4[C@H]5[C@H]6OC[C@@]5(CCC6(C)C)CC[C@@]4(C)[C@]3(C)CC[C@H]2C(C)(C)[C@H]1OC(C)=O | – | – | – | – | – | > 50 | – | – | – | – | – | –
10 | C=C(C)[C@@H]1CC[C@]2(C(=O)O)CC[C@]3(C)[C@H](CC[C@@H]4[C@@]5(C)CCC(=O)C(C)(C)[C@@H]5CC[C@]43C)[C@@H]12 [BETUNOLIC ACID] | – | – | – | – | – | 14 | – | – | – | – | – | –
11 | CC(=O)NC1=C[C@]2(C)[C@H]3CC[C@@H]4[C@H]5[C@H]6OC[C@@]5(CCC6(C)C)CC[C@@]4(C)[C@]3(C)CC[C@H]2C(C)(C)C1=O | 35.3 | > 50 | > 50 | > 50 | > 50 | 29.9 to 30 | > 50 | 30.5 | > 50 | 37.9 | > 1.7 | > 1.7
12 | CC(C)[C@@H]1CC[C@]2(C(=O)O)CC[C@]3(C)[C@H](CC[C@@H]4[C@@]5(C)CC([N+](=O)[O-])([N+](=O)[O-])C(=O)C(C)(C)[C@@H]5CC[C@]43C)[C@@H]12 | 46.6 | > 50 | > 50 | > 50 | > 50 | 28.6 to 29 | > 50 | 29.9 | > 50 | > 50 | > 1.7 | > 1.7
13 | CC(C)[C@@H]1CC[C@]2(C(=O)O)CC[C@]3(C)[C@H](CC[C@@H]4[C@@]5(C)C=C(NC6=C[C@]7(C)[C@H]8CC[C@@H]9[C@H]%10[C@H](C(C)C)CC[C@]%10(C(=O)O)CC[C@@]9(C)[C@]8(C)CC[C@H]7C(C)(C)C6=O)C(=O)C(C)(C)[C@@H]5CC[C@]43C)[C@@H]12 | 33.9 | > 50 | > 50 | > 50 | > 50 | 26.6 to 27 | > 50 | 20.1 | > 50 | > 50 | > 1.9 | > 1.9
14 | CC1(C)CC[C@]23CC[C@]4(C)[C@H](CC[C@@H]5[C@@]6(C)CC(Br)C(=O)C(C)(C)[C@@H]6CC[C@]54C)[C@H]2[C@H]1OC3 (stereo partly drawn) | – | – | – | – | – | > 50 | – | – | – | – | – | –
